Experimental data gathered from unrelated publications.
Compare with care: the assays were run in different laboratories.
DRD4: D(4) dopamine receptor (DRD4, Homo sapiens, UniProt P21917)
HTR5A: 5-hydroxytryptamine receptor 5A (HTR5A, Homo sapiens, UniProt P47898)
PIK3CD: Phosphatidylinositol 4,5-bisphosphate 3-kinase catalytic subunit delta isoform (PIK3CD, Homo sapiens, UniProt O00329)

SMILES	target	test	conditions	quantity	result
COc1ccc(CCC2=NCCN2CCc2ccccc2)cc1	DRD4	ligand displacement, radioligand	–	Ki	501 nM
O=C1c2ccccc2CCN1CCCCN1CCN(c2cccc(Cl)c2Cl)CC1	HTR5A	ligand displacement, radioligand	–	Ki	773 nM
CS(=O)(=O)C1(CNCc2ccc(Br)c3cccnc23)CC1	HTR5A	ligand displacement, radioligand	–	Ki	178 nM
O=C1c2ccccc2CCN1CCCCN1CCN(c2ccccn2)CC1	DRD4	ligand displacement, radioligand	–	Ki	14.5 nM
CC(C)=CCC/C(C)=C/CC/C(C)=C/CSc1ccccc1C(=O)O	Squalene synthase (Homo sapiens, UniProt P37268)	enzyme activity, inhibitor	–	Ki	370 nM
CC[C@H](NC(=O)[C@H](CS(=O)(=O)CC1CC1)N[C@@H](c1ccc(F)cc1)C(F)(F)F)C(=O)C(=O)NC1CC1	Cathepsin F (Homo sapiens, UniProt Q9UBX1)	enzyme activity, inhibitor, fluorescence	with preincubation	Ki	4.7 nM
CCn1c(-c2nc3cc(C(=O)N4CCC[C@@H](N)C4)cc(OC)c3n2C)cc2cccnc21	Nuclear receptor subfamily 1 group I member 2 (NR1I2, Homo sapiens, UniProt O75469)	reporter gene, agonist, luciferase	–	EC50	> 50100 nM
CCN(CC)c1ccc(C2Nc3ccc(C(=O)c4ccccc4)cc3NC3=C2C(=O)CC(C)(C)C3)cc1 (stereo not drawn)	HTR5A	cell-free assay, radioligand	–	Ki	7960 nM
CC(=O)CC(=O)SCCNC(=O)CCNC(=O)[C@H](O)C(C)(C)COP(=O)(O)OP(=O)(O)OC[C@H]1O[C@@H](n2cnc3c(N)ncnc32)[C@H](O)[C@@H]1OP(=O)(O)O	IVD (Homo sapiens, UniProt P26440)	binding, absorbance	–	Kd	~18000 nM
CCC(=O)N1CCC(C(=O)NCC(=O)N2CCN(c3nc(-c4cnc(N)nc4C(F)F)nc(N4CCOCC4)n3)CC2)CC1	PIK3CD	binding, competition with immobilised ligand	–	Kd	1.6 nM
CNc1nc2cc(OCCCCN3CCC(c4cccc(Cl)c4Cl)CC3)ccc2s1	HTR5A	ligand displacement, radioligand	–	Ki	810 nM
Cc1cnc(-c2ccc(-c3ccc(NC(=O)Nc4c(F)cc(F)cc4F)cc3F)c3c2C(=O)NC3)[nH]1	Mast/stem cell growth factor receptor Kit (KIT, Homo sapiens, UniProt P10721)	binding, competition with immobilised ligand	–	Kd	0.8 nM
COc1ccc(F)cc1C(=O)NCc1ccc(-c2nn([C@@H](C)C(F)(F)F)c(N)c2C(N)=O)cc1	Tyrosine-protein kinase BTK (BTK, Homo sapiens, UniProt Q06187)	target engagement in cells, BRET	–	IC50	0.66 nM
CC1=C(O)C(=O)OC1C (stereo not drawn)	OR8D1 (Homo sapiens, UniProt Q8WZ84, R293A)	cAMP, agonist, luciferase	–	EC50	13500 nM
Clc1ccc(CNC[C@H]2CCn3ccnc3C2)c2ncccc12	HTR5A	ligand displacement, radioligand	–	Ki	3240 nM
C=CC(=O)N1CCC(C(=O)NCC(=O)N2CCN(c3nc(-c4cnc(N)nc4C(F)F)nc(N4CCOCC4)n3)CC2)CC1	PIK3CD	binding, competition with immobilised ligand	–	Kd	0.71 nM
CCCCCCSC[C@H]1CN(Cc2c[nH]c3c(N)ncnc23)C[C@@H]1O	Aminodeoxyfutalosine nucleosidase (Helicobacter pylori, UniProt Q9ZMY2)	enzyme activity, inhibitor, absorbance	pH 7.4	Ki	0.085 nM
CC[C@@H]1C(=O)OC[C@@H]1Cc1cncn1C	Cytochrome P450 2E1 (CYP2E1, Homo sapiens, UniProt P05181)	enzyme activity, inhibitor	10 min, pH 6.8	Ki	765000 nM
